How the values were obtained:
[1] = system: Human immunodeficiency virus 1; test: Antiviral activity against HIV1 in human C8166 cells assessed as prevention of virus-induced cytopathic effect; assay type: functional, organism-based; conditions: Human immunodeficiency virus 1, C8166
Method in brief: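 HIV-1 infection of C8166 cells, with protection measured as inhibition of virus-induced cytopathic effects and reported as EC50. Cytotoxicity in the same cells was determined in parallel. AZT served as positive control.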

[2] = Cytotoxicity against human C8166 cells by MTT assay; assay type: cell-based
Method in brief: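 MTT viability assay on C8166 cells, reported as CC50. It was run in parallel with the HIV-1 cytopathic-effect assay, with AZT as positive control.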

[3] = Selectivity index, Ratio of CC50 for human C8166 cells to EC50 for HIV1

| EC50 [1] [µM] | SMILES | CC50 [2] [µM] | Ratio [3] |
| --- | --- | --- | --- |
| 15.6 | COc1cc(C[C@@H](C)[C@@H](C)Cc2ccc(O)c(OC)c2)ccc1O [MESODIHYDROGUAIARETIC ACID] | 49.1 |  |
| 40.9 | COc1ccc([C@H]2Oc3c(OC)cc(C=O)cc3[C@@H]2C)cc1O [PERSEAL F] | 270 |  |
| > 200 | COc1cc2c(c(O)c1OC)-c1c(cc(OC)c(OC)c1OC)[C@@H](OC(C)=O)[C@H](C)[C@H](C)[C@@H]2O [KADANGUSTIN A] | > 200 |  |
| 138 | C/C=C(/C)C(=O)O[C@@H]1c2cc3c(c(OC)c2-c2c(cc4c(c2OC)OCO4)[C@@H](O)[C@H](C)[C@@H]1C)OCO3 [SCHISANTHERIN L] | > 200 |  |
| 54.6 | COc1c2c(cc3c1-c1c(cc4c(c1OC)OCO4)[C@@H](O)[C@@H](C)[C@@H](C)C3)OCO2 [GOMISIN R] | 221 |  |
| 43.6 | COc1cc2c(c(OC)c1OC)-c1c(cc(OC)c(OC)c1OC)[C@@H]1O[C@H]2[C@H](C)[C@@H]1C [KADSULIGNAN N] | 382 |  |
| 13.1 | C=CCc1cc(OC)c2c(c1)[C@H](CO)[C@@H](c1ccc(O)c(OC)c1)O2 | 38.1 |  |
| 26.2 | COc1cc2c(c(OC)c1OC)-c1c(cc3c(c1OC)OCO3)[C@H]1O[C@@H]2[C@@H](C)[C@H]1C [KADSULIGNAN L] | 361 |  |
| 44.7 | COc1ccc(C(c2ccc(OC)c(OC)c2)C(C)C(C)CO)cc1OC (centres undefined) [KADANGUSTIN J] | 247 |  |
| 21.5 | COc1cc(C(O)C(C)C(C)Cc2cc(OC)c3c(c2)OCO3)cc(O)c1OC (centres undefined) [KADANGUSTIN I] | 35.1 |  |
| 45.9 | COc1c2c(cc3c1-c1c(cc4c(c1OC)OCO4)[C@@H](O)[C@H](C)[C@H](C)C3=O)OCO2 [SCHISANTHERIN Q] | 212 | 4.61 |
| 156 | COc1c2c(cc3c1-c1c(cc4c(c1OC)OCO4)[C@@H](O)[C@@H](C)[C@@H](C)[C@@H]3O)OCO2 [SCHISANTHERIN P] | > 200 |  |
| 150 | COc1c2c(cc3c1-c1c(cc4c(c1OC)OCO4)[C@@H](OC(C)=O)[C@H](C)[C@H](C)[C@@H]3O)OCO2 [KADANGUSTIN B] | > 200 |  |
| 95.2 | C/C=C(/C)C(=O)Oc1c(OC)c(OC)cc2c1-c1c(cc(O)c(OC)c1OC)[C@@H](O)[C@H](C)[C@H](C)C2 [SCHISANTHERIN F] | > 200 |  |
| 168 | C/C=C(/C)C(=O)O[C@@H]1c2cc(OC)c(OC)c(OC)c2-c2c(cc3c(c2OC)OCO3)[C@@H](OC(C)=O)[C@H](C)[C@]1(C)O [KADSURARIN] | > 200 |  |
| 25.4 | COc1cc2c(c(O)c1OC)-c1c(cc(OC)c(OC)c1OC)[C@@H](OC(C)=O)[C@H](C)[C@H](C)[C@@H]2OC(=O)/C=C/c1ccccc1 [KADANGUSTIN D] | 97.5 |  |
| 9.35 | COc1c2c(cc3c1-c1c(cc4c(c1OC)OCO4)[C@@H]1O[C@H]3[C@H](C)[C@@H]1C)OCO2 [EPOXIDESCHISANDRIN C] | 220 |  |
| 38.3 | COc1cc2c(c(O)c1OC)-c1c(cc(OC)c(OC)c1OC)[C@@H](OC(C)=O)[C@H](C)[C@](C)(O)[C@@H]2OC(=O)/C=C/c1ccccc1 [KADANGUSTIN C] | 190 |  |
| 199 | COc1cc2c(c(O)c1OC)-c1c(cc(O)c(OC)c1OC)[C@@H](O)[C@H](C)[C@H](C)C2 [DEANGELOYLSCHISANTHERIN F] | 281 |  |
| 3.86 | COc1cc2c(c(O)c1OC)-c1c(cc3c(c1OC)OCO3)[C@@H](O)[C@H](C)[C@H](C)C2 [BINANKADSURIN A] | 227 |  |
| 27 | COc1ccc(CC(C)C(C)C(O)c2cc(O)c(OC)c(OC)c2)cc1OC (centres undefined) [KADANGUSTIN H] | 30.7 |  |
| 60.8 | COc1cc2c(c(O)c1OC)-c1c(cc(OC)c(OC)c1OC)[C@@H](OC(C)=O)[C@H](C)[C@H](C)[C@@H]2OC(=O)c1ccccc1 [KADANGUSTIN E] | 138 |  |
| 25.7 | C/C=C(\C)C(=O)O[C@@H]1c2cc(OC)c(OC)c(O)c2-c2c(cc(OC)c(OC)c2OC)[C@@H](OC(C)=O)[C@H](C)[C@@H]1C [KADANGUSTIN G] | 72.2 |  |
| 72.6 | C/C=C(/C)C(=O)O[C@@H]1c2cc(OC)c(OC)c(O)c2-c2c(cc(OC)c(OC)c2OC)[C@@H](OC(C)=O)[C@H](C)[C@@H]1C [KADANGUSTIN F] | 160 |  |
